Measurements from ChEMBL document CHEMBL3621046, “Discovery of a potent enoyl-acyl carrier protein reductase (FabI) inhibitor suitable for antistaphylococcal agent” (Bioorg Med Chem Lett, 2015).
Values after ≈ are worked out from the molar mass of the structure shown.

Assays:
[1] = target: T1, Enoyl-[acyl-carrier-protein] reductase [NADPH] FabI (Staphylococcus aureus, UniProt Q6GI75); experiment: Inhibition of Staphylococcus aureus FabI assessed as reduction in inhibition of reduction of trans-2-octenoyl N-acetylcysteamine substrate by spectrophotometry
T1 sequence (Q6GI75 whole entry): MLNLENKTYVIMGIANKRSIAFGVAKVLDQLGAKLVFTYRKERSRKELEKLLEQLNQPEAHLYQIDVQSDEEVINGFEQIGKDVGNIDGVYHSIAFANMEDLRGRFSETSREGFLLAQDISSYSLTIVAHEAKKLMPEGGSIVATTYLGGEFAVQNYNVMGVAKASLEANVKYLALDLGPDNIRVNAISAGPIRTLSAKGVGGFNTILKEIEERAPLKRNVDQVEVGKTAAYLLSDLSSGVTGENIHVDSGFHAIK

Staphylococcus aureus [2] = experiment: Antibacterial activity against methicillin-resistant Staphylococcus aureus incubated for 18 hrs by agar dilution method; format: functional
Procedure, shortened: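 Agar dilution. Strains were grown 18 h at 37 °C with shaking in Fleisch extract broth (beef extract 1%, peptone 1%, NaCl 0.3%, Na₂HPO₄ 0.2%, pH 7.4–7.5), then diluted 100-fold. Plates incubated 37 °C, 18 h. MIC is the lowest concentration preventing growth.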

Staphylococcus aureus [3] = experiment: Antibacterial activity against Staphylococcus aureus incubated for 18 hrs by agar dilution method; format: functional
[4] = AUClast in ICR mouse at 10 mg/kg, iv after 5 mins to 6 hrs; format: ADME, organism-based; design: time lower 0.083 hr, dose 10 mg/kg, time upper 6 hr, route intravenous; settings: in vivo
[5] = Terminal half life in ICR mouse at 10 mg/kg, iv after 5 mins to 6 hrs; format: ADME, organism-based; settings: in vivo, read-out: beta t1/2
[6] = Terminal half life in ICR mouse at 10 mg/kg, po after 5 mins to 6 hrs; format: ADME, organism-based; settings: in vivo, read-out: beta t1/2
[7] = AUC (0 to infinity) in ICR mouse at 10 mg/kg, iv after 5 mins to 6 hrs; format: ADME, organism-based; design: dose 10 mg/kg, time infinity, route intravenous; settings: in vivo
[8] = Tmax in ICR mouse at 10 mg/kg, po after 5 mins to 6 hrs; format: ADME, organism-based; settings: in vivo
[9] = Cmax in ICR mouse at 10 mg/kg, po after 5 mins to 6 hrs; format: ADME, organism-based; design: dose 10 mg/kg, route oral; settings: in vivo
[10] = AUC (0 to infinity) in ICR mouse at 10 mg/kg, po after 5 mins to 6 hrs; format: ADME, organism-based; design: dose 10 mg/kg, time infinity, route oral; settings: in vivo
[11] = Mean residence time in ICR mouse at 10 mg/kg, iv after 5 mins to 6 hrs; format: ADME, organism-based; settings: in vivo
[12] = AUClast in ICR mouse at 10 mg/kg, po after 5 mins to 6 hrs; format: ADME, organism-based; design: dose 10 mg/kg, time upper 6 hr, time lower 0.083 hr, route oral; settings: in vivo
[13] = Oral bioavailability in ICR mouse at 10 mg/kg after 5 mins to 6 hrs; format: ADME, organism-based; settings: in vivo
[14] = Volume of distribution at steady state in ICR mouse at 10 mg/kg, iv after 5 mins to 6 hrs; format: ADME, organism-based; settings: in vivo, read-out: Vdss
[15] = Clearance in ICR mouse at 10 mg/kg, iv after 5 mins to 6 hrs; format: ADME, organism-based; settings: in vivo

Structure (SMILES)	IC50 [1]	MIC (Staphylococcus aureus [2])	MIC (Staphylococcus aureus [3])	other results
Cn1cc(Oc2cccc([N+](=O)[O-])c2Cl)c(=O)cc1COc1ccccc1	660 nM	3.12 µg/mL (≈ 8.08 µM)	0.781 µg/mL (≈ 2.02 µM)	
O=c1cc(COc2ccccc2)occ1Oc1c(Cl)cccc1Cl	1420 nM	12.5 µg/mL (≈ 34.4 µM)	6.25 µg/mL (≈ 17.2 µM)	
Oc1cc(Cl)ccc1Oc1ccc(Cl)cc1Cl [TRICLOSAN]			0.391 µg/mL (≈ 1.35 µM)	
O=c1cc(COc2ccccc2)[nH]cc1Oc1cccc(Cl)c1Cl	840 nM	1.56 µg/mL (≈ 4.32 µM)	1.56 µg/mL (≈ 4.32 µM)	
O=c1cc(/C=C/c2ccoc2)occ1Oc1ccc(Cl)cc1Cl	1890 nM		> 20 µg/mL	
Cc1cc(Cl)ccc1Oc1coc(/C=C/c2ccsc2)cc1=O	3120 nM		> 20 µg/mL	
CCCCn1cc(Oc2ccc(Cl)cc2C)c(=O)cc1COc1ccccc1	630 nM	3.12 µg/mL (≈ 7.85 µM)	3.12 µg/mL (≈ 7.85 µM)	
CCCCn1cc(Oc2ccc(C)cc2C)c(=O)cc1COc1ccccc1	1000 nM	1.56 µg/mL (≈ 4.14 µM)	0.781 µg/mL (≈ 2.07 µM)	
O=c1cc(COc2ccccc2)[nH]cc1Oc1ccc(Cl)cc1Cl	1820 nM	1.56 µg/mL (≈ 4.32 µM)	0.781 µg/mL (≈ 2.16 µM)	
O=c1cc(COc2ccccc2)occ1Oc1ccc(Cl)cc1Cl	680 nM	6.25 µg/mL (≈ 17.2 µM)	3.12 µg/mL (≈ 8.6 µM)	
O=c1cc(/C=C/c2cccnc2)occ1Oc1cccc(Cl)c1Cl	3440 nM		> 20 µg/mL	
Cc1cc(Cl)ccc1Oc1coc(/C=C/c2ccc[nH]2)cc1=O	5820 nM		> 20 µg/mL	
Cc1ccc(Oc2coc(/C=C/c3cccnc3)cc2=O)c(C)c1	3480 nM		> 20 µg/mL	
Cc1ccc(Oc2coc(/C=C/c3ccccc3)cc2=O)c(C)c1	5330 nM		> 20 µg/mL	
O=c1cc(COc2ccccc2)n(C2CC2)cc1Oc1cccc([N+](=O)[O-])c1Cl	17600 nM		> 20 µg/mL	
O=c1cc(/C=C/c2cccnc2)occ1Oc1c(Cl)cccc1Cl	3740 nM		> 20 µg/mL	
O=c1cc(/C=C/c2ccccc2)occ1Oc1cccc(Cl)c1Cl	6730 nM		> 20 µg/mL	
Cc1cc(Cl)ccc1Oc1cn(C2CC2)c(COc2ccccc2)cc1=O	470 nM	0.781 µg/mL (≈ 2.05 µM)	0.391 µg/mL (≈ 1.02 µM)	
Cc1cc(Cl)ccc1Oc1cn(Cc2ccccc2)c(COc2ccccc2)cc1=O	650 nM	6.25 µg/mL (≈ 14.5 µM)	3.12 µg/mL (≈ 7.24 µM)	
O=c1cc(COc2ccccc2)n(C2CC2)cc1Oc1c(Cl)cccc1Cl	6430 nM	3.12 µg/mL (≈ 7.77 µM)	3.12 µg/mL (≈ 7.77 µM)	
Cc1cc(Cl)ccc1Oc1coc(/C=C/c2cccnc2)cc1=O	2940 nM		> 20 µg/mL	
Cn1cc(Oc2c(Cl)cccc2Cl)c(=O)cc1COc1ccccc1	720 nM	0.195 µg/mL (≈ 0.518 µM)	0.195 µg/mL (≈ 0.518 µM)	
Cc1ccc(Oc2coc(COc3ccccc3)cc2=O)c(C)c1	380 nM	1.56 µg/mL (≈ 4.85 µM)	1.56 µg/mL (≈ 4.85 µM)	
O=c1cc(/C=C/c2ccoc2)occ1Oc1c(Cl)cccc1Cl	4120 nM		> 20 µg/mL	
Cn1cc(Oc2ccc(Cl)cc2Cl)c(=O)cc1COc1ccccc1	120 nM	0.195 µg/mL (≈ 0.518 µM)	0.195 µg/mL (≈ 0.518 µM)	
CC(=O)NC[C@H]1CN(c2ccc(N3CCOCC3)c(F)c2)C(=O)O1 [LINEZOLID]		0.781 µg/mL (≈ 2.32 µM)		
Cc1ccc(Oc2cn(Cc3ccccc3)c(COc3ccccc3)cc2=O)c(C)c1	2690 nM	3.12 µg/mL (≈ 7.59 µM)	1.56 µg/mL (≈ 3.8 µM)	

Structure (SMILES)	IC50 [1]	MIC (Staphylococcus aureus [2])	MIC (Staphylococcus aureus [3])	other results
Cc1cc(Cl)ccc1Oc1coc(/C=C/c2cccs2)cc1=O	4570 nM		> 20 µg/mL	
Cc1ccc(Oc2coc(/C=C/c3ccoc3)cc2=O)c(C)c1	2290 nM		> 20 µg/mL	
O=c1cc(COc2ccccc2)[nH]cc1Oc1c(Cl)cccc1Cl	4980 nM	3.12 µg/mL (≈ 8.63 µM)	3.12 µg/mL (≈ 8.63 µM)	
O=c1cc(/C=C/c2ccccc2)occ1Oc1c(Cl)cccc1Cl	4790 nM		> 20 µg/mL	
O=c1cc(COc2ccccc2)n(C2CC2)cc1Oc1ccc(Cl)cc1Cl	480 nM	1.56 µg/mL (≈ 3.89 µM)	1.56 µg/mL (≈ 3.89 µM)	
O=c1cc(COc2ccccc2)n(C2CC2)cc1Oc1cccc(Cl)c1Cl	1500 nM	6.25 µg/mL (≈ 15.5 µM)	3.12 µg/mL (≈ 7.77 µM)	
O=c1cc(/C=C/c2ccccc2)occ1Oc1ccc(Cl)cc1Cl	4530 nM		> 20 µg/mL	
O=c1cc(COc2ccccc2)occ1Oc1cccc(Cl)c1Cl	1250 nM	12.5 µg/mL (≈ 34.4 µM)	6.25 µg/mL (≈ 17.2 µM)	
Cc1cc(Cl)ccc1Oc1c[nH]c(COc2ccccc2)cc1=O	400 nM	1.56 µg/mL (≈ 4.57 µM)	1.56 µg/mL (≈ 4.57 µM)	
Cc1ccc(Oc2cn(C)c(COc3ccccc3)cc2=O)c(C)c1	80 nM	0.049 µg/mL (≈ 0.146 µM)	0.049 µg/mL (≈ 0.146 µM)	AUC(0-t) [4]: 5910 ng·h/mL; half-life [5]: 47.9 min; half-life [6]: 33.9 min; AUC(0-inf) [7]: 5920 ng·h/mL; Tmax [8]: 5 min; Cmax [9]: 4040 ng/mL; AUC(0-inf) [10]: 2490 ng·h/mL; MRT [11]: 36.5 min; AUC(0-t) [12]: 2480 ng·h/mL; bioavailability [13]: 41.9%; Vd [14]: 1.03 L/kg; clearance [15]: 28.1 mL/min/kg
Cc1cc(Cl)ccc1Oc1coc(COc2ccccc2)cc1=O	450 nM	6.25 µg/mL (≈ 18.2 µM)	1.56 µg/mL (≈ 4.56 µM)	
O=c1cc(COc2ccccc2)n(Cc2ccccc2)cc1Oc1ccc(Cl)cc1Cl	1420 nM	12.5 µg/mL (≈ 27.6 µM)	6.25 µg/mL (≈ 13.8 µM)	
Cc1cc(Cl)ccc1Oc1coc(/C=C/c2ccccc2)cc1=O	4880 nM		> 20 µg/mL	
O=c1cc(/C=C/c2cccnc2)occ1Oc1ccc(Cl)cc1Cl	2040 nM		> 20 µg/mL	
CCCCn1cc(Oc2ccc(Cl)cc2Cl)c(=O)cc1COc1ccccc1	1250 nM	6.25 µg/mL (≈ 14.9 µM)	6.25 µg/mL (≈ 14.9 µM)	
Cc1cc(Cl)ccc1Oc1coc(/C=C/C(C)C)cc1=O	5780 nM		> 20 µg/mL	
Cc1c(Oc2coc(COc3ccccc3)cc2=O)cccc1[N+](=O)[O-]	3520 nM	12.5 µg/mL (≈ 35.4 µM)	12.5 µg/mL (≈ 35.4 µM)	
Cc1cc(Cl)ccc1Oc1coc(/C=C/c2ccoc2)cc1=O	2450 nM		> 20 µg/mL	
CCC/C=C/c1cc(=O)c(Oc2ccc(Cl)cc2C)co1	6440 nM		> 20 µg/mL	
O=c1cc(COc2ccccc2)[nH]cc1Oc1cccc([N+](=O)[O-])c1Cl	11700 nM		> 20 µg/mL	
Cc1ccc(Oc2c[nH]c(COc3ccccc3)cc2=O)c(C)c1	1140 nM	1.56 µg/mL (≈ 4.86 µM)	0.781 µg/mL (≈ 2.43 µM)	
Cc1cc(Cl)ccc1Oc1coc(/C=C/c2ccco2)cc1=O	3890 nM		> 20 µg/mL	
COCc1cc(=O)c(Oc2ccc(Cl)cc2)co1	5200 nM		6.25 µg/mL (≈ 23.4 µM)	
Cc1cc(Cl)ccc1Oc1cn(C)c(COc2ccccc2)cc1=O	110 nM	0.098 µg/mL (≈ 0.275 µM)	0.098 µg/mL (≈ 0.275 µM)	
O=c1cc(/C=C/c2ccoc2)occ1Oc1cccc(Cl)c1Cl	5680 nM		> 20 µg/mL	
Cc1ccc(Oc2cn(C3CC3)c(COc3ccccc3)cc2=O)c(C)c1	3170 nM	1.56 µg/mL (≈ 4.32 µM)	0.391 µg/mL (≈ 1.08 µM)	
Cn1cc(Oc2cccc(Cl)c2Cl)c(=O)cc1COc1ccccc1	220 nM	0.195 µg/mL (≈ 0.518 µM)	0.195 µg/mL (≈ 0.518 µM)	
